ChEMBL document CHEMBL1134606, “Synthesis and structure-activity relationships of a new model of arylpiperazines. 5. Study of the physicochemical influence of the pharmacophore on 5-HT(1a)/alpha(1)-adrenergic receptor affinity: synthesis of a new derivative with mixed 5-HT(1a)/d(2) antagonist properties” (J Med Chem, 2001)
pKi: −log10 of the molar value.

Key:
[1] = target: T1, Adrenergic receptor alpha-1 (Rattus norvegicus, UniProt P15823+P23944+P43140); test: In vitro binding affinity towards alpha-1 adrenergic receptor using radioligand [3H]prazosin; assay type: protein assay
T1 sequence (P15823 whole entry): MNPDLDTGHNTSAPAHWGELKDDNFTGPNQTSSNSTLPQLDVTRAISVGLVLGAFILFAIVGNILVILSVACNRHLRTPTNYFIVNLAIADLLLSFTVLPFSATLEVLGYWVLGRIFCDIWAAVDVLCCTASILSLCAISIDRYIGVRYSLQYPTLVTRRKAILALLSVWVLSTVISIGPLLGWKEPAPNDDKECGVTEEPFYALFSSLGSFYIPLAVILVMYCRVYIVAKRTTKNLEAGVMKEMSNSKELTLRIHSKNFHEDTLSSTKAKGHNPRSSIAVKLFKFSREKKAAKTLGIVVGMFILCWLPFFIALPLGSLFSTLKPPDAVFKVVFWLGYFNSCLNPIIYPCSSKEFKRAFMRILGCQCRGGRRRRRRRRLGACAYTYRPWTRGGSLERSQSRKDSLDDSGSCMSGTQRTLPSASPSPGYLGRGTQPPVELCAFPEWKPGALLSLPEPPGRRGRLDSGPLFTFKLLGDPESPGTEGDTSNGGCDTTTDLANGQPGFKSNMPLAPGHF
T1 sequence (P23944 whole entry): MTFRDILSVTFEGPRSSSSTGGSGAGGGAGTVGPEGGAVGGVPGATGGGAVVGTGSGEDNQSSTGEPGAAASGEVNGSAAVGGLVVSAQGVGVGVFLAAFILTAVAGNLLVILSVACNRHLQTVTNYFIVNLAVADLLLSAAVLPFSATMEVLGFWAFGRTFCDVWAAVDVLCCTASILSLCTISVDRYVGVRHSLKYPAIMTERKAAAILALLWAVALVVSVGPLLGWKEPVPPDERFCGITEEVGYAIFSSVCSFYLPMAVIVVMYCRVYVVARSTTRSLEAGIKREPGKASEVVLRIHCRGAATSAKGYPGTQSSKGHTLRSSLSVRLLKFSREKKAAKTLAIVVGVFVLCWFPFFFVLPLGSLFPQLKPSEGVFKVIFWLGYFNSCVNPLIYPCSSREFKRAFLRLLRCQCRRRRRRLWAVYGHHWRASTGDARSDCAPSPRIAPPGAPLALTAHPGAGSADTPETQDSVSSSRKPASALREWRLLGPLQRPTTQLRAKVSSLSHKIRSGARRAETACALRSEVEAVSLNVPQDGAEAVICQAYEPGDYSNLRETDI
T1 sequence (P43140 whole entry): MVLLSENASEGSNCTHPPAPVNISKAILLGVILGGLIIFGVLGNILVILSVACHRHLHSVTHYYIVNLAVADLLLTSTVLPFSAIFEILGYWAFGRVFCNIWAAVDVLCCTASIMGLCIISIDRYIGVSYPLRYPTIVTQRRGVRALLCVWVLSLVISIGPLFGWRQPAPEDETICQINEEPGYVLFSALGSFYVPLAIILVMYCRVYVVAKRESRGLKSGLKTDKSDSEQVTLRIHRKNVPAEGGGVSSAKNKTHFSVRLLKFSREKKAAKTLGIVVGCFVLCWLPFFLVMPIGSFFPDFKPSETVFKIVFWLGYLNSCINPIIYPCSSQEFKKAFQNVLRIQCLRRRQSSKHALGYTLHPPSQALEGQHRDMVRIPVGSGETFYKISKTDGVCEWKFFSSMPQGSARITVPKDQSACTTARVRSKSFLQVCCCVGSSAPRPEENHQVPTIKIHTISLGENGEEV
Procedure, shortened: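 Cerebral cortex from male Sprague-Dawley rats, membranes (about 250 µg protein) in 50 mM Tris-HCl/10 mM MgCl2 pH 7.4, incubated 30 min at 25 °C with 0.2 nM [3H]prazosin and varied competitor concentrations; 10 µM phentolamine for nonspecific. Triplicates, filtration and scintillation counting; Ki from fitted IC50 by Cheng-Prusoff.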

[2] = target: T2, 5-hydroxytryptamine receptor 1A (Rattus norvegicus, UniProt P19327); test: In vitro binding affinity towards 5-hydroxytryptamine 1A receptor was determined using radioligand [3H]-8-OH-DPAT
T2 sequence (P19327 whole entry): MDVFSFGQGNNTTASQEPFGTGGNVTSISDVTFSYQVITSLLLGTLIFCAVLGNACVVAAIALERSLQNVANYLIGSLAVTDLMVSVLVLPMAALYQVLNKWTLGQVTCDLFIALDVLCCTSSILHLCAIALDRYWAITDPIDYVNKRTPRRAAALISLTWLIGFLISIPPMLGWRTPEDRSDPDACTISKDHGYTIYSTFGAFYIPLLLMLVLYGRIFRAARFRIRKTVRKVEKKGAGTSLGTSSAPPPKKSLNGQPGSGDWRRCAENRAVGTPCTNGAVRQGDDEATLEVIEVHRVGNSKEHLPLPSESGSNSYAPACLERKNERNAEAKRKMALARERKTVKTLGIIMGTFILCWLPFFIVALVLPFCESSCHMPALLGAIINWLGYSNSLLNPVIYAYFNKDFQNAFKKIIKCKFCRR
Procedure, shortened: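 Rat (male Sprague-Dawley) cerebral cortex membranes, about 1 mg protein, incubated 15 min at 37 °C with 0.6 nM [3H]8-OH-DPAT plus competitor in 50 mM Tris-HCl with 10 nM clonidine and 30 nM prazosin, pH 7.4. Nonspecific binding with 10 µM 5-HT. Triplicates; GF/B filtration, scintillation counting; IC50 curve fit, Ki by Cheng-Prusoff; 2-4 experiments.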

[3] = target: D(2) dopamine receptor (Rattus norvegicus) (UniProt P61169); test: In vitro binding affinity towards D2 receptor was determined
D(2) dopamine receptor (Rattus norvegicus), sequence (P61169 whole entry, looked up): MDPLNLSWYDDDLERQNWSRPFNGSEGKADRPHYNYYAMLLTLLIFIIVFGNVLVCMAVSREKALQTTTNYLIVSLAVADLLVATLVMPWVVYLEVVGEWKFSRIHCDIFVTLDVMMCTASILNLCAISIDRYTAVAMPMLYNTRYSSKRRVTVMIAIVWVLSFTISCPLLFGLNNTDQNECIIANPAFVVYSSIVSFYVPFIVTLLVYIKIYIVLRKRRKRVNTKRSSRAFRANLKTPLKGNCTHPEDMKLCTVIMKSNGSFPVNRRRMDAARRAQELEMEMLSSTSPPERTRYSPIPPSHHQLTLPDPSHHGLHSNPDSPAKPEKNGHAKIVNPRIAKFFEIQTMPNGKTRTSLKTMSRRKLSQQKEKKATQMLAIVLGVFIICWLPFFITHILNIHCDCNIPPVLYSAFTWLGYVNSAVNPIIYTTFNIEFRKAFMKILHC

[4] = target: 5-hydroxytryptamine receptor 4 (Rattus norvegicus); test: In vitro binding affinity towards 5-HT4 receptor was determined
[5] = target: 5-hydroxytryptamine receptor 3A (Rattus norvegicus) (UniProt P35563); test: In vitro binding affinity towards 5-hydroxytryptamine 3 receptor was determined
5-hydroxytryptamine receptor 3A (Rattus norvegicus), sequence (P35563 whole entry, looked up): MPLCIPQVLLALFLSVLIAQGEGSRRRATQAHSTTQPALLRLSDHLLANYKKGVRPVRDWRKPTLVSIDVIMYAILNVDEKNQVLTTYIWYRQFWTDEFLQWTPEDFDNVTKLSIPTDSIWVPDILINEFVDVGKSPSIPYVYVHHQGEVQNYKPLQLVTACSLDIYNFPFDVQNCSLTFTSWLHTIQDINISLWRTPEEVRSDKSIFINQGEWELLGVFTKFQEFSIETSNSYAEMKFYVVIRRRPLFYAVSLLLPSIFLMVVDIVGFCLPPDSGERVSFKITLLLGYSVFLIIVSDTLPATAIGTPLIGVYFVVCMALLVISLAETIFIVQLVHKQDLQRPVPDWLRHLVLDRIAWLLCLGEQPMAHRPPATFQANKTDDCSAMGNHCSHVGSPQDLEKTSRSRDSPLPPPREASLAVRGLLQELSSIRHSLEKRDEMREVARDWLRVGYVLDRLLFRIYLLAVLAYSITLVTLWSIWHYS

[6] = target: 5-hydroxytryptamine receptor 2A (Rattus norvegicus) (UniProt P14842); test: In vitro binding affinity towards 5-hydroxytryptamine 2A receptor was determined
5-hydroxytryptamine receptor 2A (Rattus norvegicus), sequence (P14842 whole entry, looked up): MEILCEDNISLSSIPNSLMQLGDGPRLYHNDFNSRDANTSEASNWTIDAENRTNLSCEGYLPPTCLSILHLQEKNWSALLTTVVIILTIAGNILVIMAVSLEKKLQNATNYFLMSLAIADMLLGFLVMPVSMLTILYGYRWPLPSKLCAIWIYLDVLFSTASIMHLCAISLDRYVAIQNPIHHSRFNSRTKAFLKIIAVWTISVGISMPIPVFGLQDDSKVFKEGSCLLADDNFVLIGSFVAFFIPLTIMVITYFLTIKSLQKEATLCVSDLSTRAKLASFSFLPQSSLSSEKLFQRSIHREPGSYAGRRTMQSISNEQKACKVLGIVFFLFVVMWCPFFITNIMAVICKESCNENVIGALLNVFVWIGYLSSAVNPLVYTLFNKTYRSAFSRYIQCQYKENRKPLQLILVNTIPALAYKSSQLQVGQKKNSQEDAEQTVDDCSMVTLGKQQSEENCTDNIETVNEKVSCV

Ki [1] [nM]	pKi [2]	SMILES	other results
> 10000		CC(C)C(=O)Nc1cccc(N2CCN(CCCCN3C(=O)C4CCCN4C3=O)CC2)c1.Cl (stereo not drawn)	
> 10000	< 6.00	CC(C)C(=O)Nc1cccc(N2CCN(CCCN3C(=O)C4CCCCN4C3=O)CC2)c1.Cl (stereo not drawn)	
13	7.48	Cl.N#Cc1ccccc1N1CCN(CCCN2C(=O)C3CCCCN3C2=O)CC1 (stereo not drawn)	
30	7.96	CCCCOc1ccccc1N1CCN(CCCN2C(=O)C3CCCN3C2=O)CC1.Cl (stereo not drawn)	
561	7.62	CCCOC(=O)c1ccccc1N1CCN(CCCCN2CC(=O)N3CCCCC3C2=O)CC1.Cl (stereo not drawn)	
10	7.80	Cc1ccccc1N1CCN(CCCCN2C(=O)C3CCCN3C2=O)CC1.Cl (stereo not drawn)	
51	8.41	CCCOC(=O)c1ccccc1N1CCN(CCCCN2C(=O)C3CCCN3C2=O)CC1.Cl (stereo not drawn)	
29	7.57	Cc1ccccc1N1CCN(CCCCN2CC(=O)N3CCCCC3C2=O)CC1.Cl (stereo not drawn)	
95	8.44	Cl.O=C1C2CCCN2C(=O)CN1CCCCN1CCN(c2cccc(C(F)(F)F)c2)CC1 (stereo not drawn)	
79	6.96	CCCCOc1ccccc1N1CCN(CCCN2CC(=O)N3CCCCC3C2=O)CC1.Cl (stereo not drawn)	
29	7.48	Cl.O=C1C2CCCN2C(=O)N1CCCN1CCN(c2cccc(Br)c2)CC1 (stereo not drawn)	
> 1000	6.49	CC(C)C(=O)Nc1cccc(N2CCN(CCCN3CC(=O)N4CCCC4C3=O)CC2)c1.Cl (stereo not drawn)	
41	7.22	CCCOC(=O)c1ccccc1N1CCN(CCCN2C(=O)C3CCCCN3C2=O)CC1.Cl (stereo not drawn)	
> 1000	< 6.00	CCCNC(=O)c1ccccc1N1CCN(CCCN2C(=O)C3CCCN3C2=O)CC1.Cl (stereo not drawn)	
27	7.85	Cl.N#Cc1ccccc1N1CCN(CCCCN2CC(=O)N3CCCCC3C2=O)CC1 (stereo not drawn)	
18	8.19	CCCCOc1ccccc1N1CCN(CCCCN2CC(=O)N3CCCC3C2=O)CC1.Cl (stereo not drawn)	

Second part, the compound before the results:

SMILES	Ki [1] [nM]	pKi [2]	other results
CCS(=O)(=O)Nc1cccc(N2CCN(CCCCN3C(=O)C4CCCN4C3=O)CC2)c1.Cl (stereo not drawn)	> 10000	7.57	pKi [3]: 7.66; pKi [4]: < 6.00; pKi [5]: < 6.00; pKi [6]: < 6.00
Cl.Nc1cccc(N2CCN(CCCCN3C(=O)C4CCCCN4C3=O)CC2)c1 (stereo not drawn)	215	7.10	
COc1ccccc1N1CCN(CCCCN2CC(=O)N3CCCC3C2=O)CC1.Cl (stereo not drawn)	28	8.07	
CCCNC(=O)c1ccccc1N1CCN(CCCCN2C(=O)C3CCCCN3C2=O)CC1.Cl (stereo not drawn)	> 1000	6.47	
CCCCOc1ccccc1N1CCN(CCCCN2C(=O)C3CCCCN3C2=O)CC1.Cl (stereo not drawn)	0.4	8.92	
Cl.N#Cc1ccccc1N1CCN(CCCCN2C(=O)C3CCCN3C2=O)CC1 (stereo not drawn)	8	8.43	
Cl.N#Cc1ccccc1N1CCN(CCCN2CC(=O)N3CCCC3C2=O)CC1 (stereo not drawn)	28	7.51	
CCCNC(=O)c1ccccc1N1CCN(CCCCN2CC(=O)N3CCCC3C2=O)CC1.Cl (stereo not drawn)	> 1000	< 6.00	
Cc1ccccc1N1CCN(CCCN2C(=O)C3CCCCN3C2=O)CC1.Cl (stereo not drawn)	5.3	6.87	
COc1ccccc1N1CCN(CCCN2CC(=O)N3CCCCC3C2=O)CC1.Cl (stereo not drawn)	16	6.90	
Cl.Nc1cccc(N2CCN(CCCN3C(=O)C4CCCN4C3=O)CC2)c1 (stereo not drawn)	> 1000	< 6.00	
Cl.O=C1C2CCCCN2C(=O)N1CCCCN1CCN(c2cccc(Br)c2)CC1 (stereo not drawn)	5.3	8.40	
CC(C)C(=O)Nc1cccc(N2CCN(CCCCN3CC(=O)N4CCCCC4C3=O)CC2)c1.Cl (stereo not drawn)	> 10000	6.77	
Cl.O=C1C2CCCCN2C(=O)CN1CCCN1CCN(c2cccc(C(F)(F)F)c2)CC1 (stereo not drawn)	252	6.67	
CCCNC(=O)c1ccccc1N1CCN(CCCN2CC(=O)N3CCCCC3C2=O)CC1.Cl (stereo not drawn)	> 1000	< 5.00	
CCCOC(=O)c1ccccc1N1CCN(CCCN2CC(=O)N3CCCC3C2=O)CC1.Cl (stereo not drawn)	26		
Cc1ccccc1N1CCN(CCCN2CC(=O)N3CCCC3C2=O)CC1.Cl (stereo not drawn)	23	7.57	
